Assay [1] has as its target Presenilin-1 (Homo sapiens) (UniProt P49768). Nature of the assay: Inhibition of PS1 PSase activity in human HeLa cells assessed as accumulation of full length protein at 1 to 10 uM after 4 days by Western blot analysis. Format: cell-based. The procedure, abridged: (§1)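 HeLa cells treated 4 days at 1, 3 or 10 µM, with DMSO vehicle as control. Lysis in RIPA buffer; 15 µg lysate run on 12% Bis-Tris gel in MES buffer. Western blot with anti PS1-NTF antibody, scoring full-length PS1 and PS1-NTF bands.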
In general terms: Immunoblotting shows a protein as a band on a membrane.

Assay [2] deals with Gamma-secretase. Nature of the assay: Inhibition of gamma-secretase (unknown origin) using APP substrate assessed as amyloid-beta40 production. Format: protein-complex assay, Homo sapiens.
Assay [3] addresses Nicastrin (Homo sapiens) (UniProt Q92542). In words: Binding affinity to nicastrin in human HeLa cell membrane by photolabelling assay. Type of assay: cell membranes. In short, it runs like this:
(§2)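 Photolabelling: 600 µg HeLa cell membrane diluted in PBS, preincubated with 2 µM CBAP or vehicle for 15 min at 37 °C. Then 20 nM probe for 1 h at 37 °C and UV irradiation (350 nm) for 45 min. Membranes pelleted and clicked to biotin azide (1 h, RT). Streptavidin pull-down overnight at 4 °C, biotin elution, Western blot with the relevant subunit antibody.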

Assay [4] deals with Presenilin-1 (Homo sapiens) (UniProt P49768). Nature of the assay: Binding affinity to PS1-CTF in human HeLa cell membrane by photolabelling assay. Type of assay: cell membranes. In short, it runs like this: as §2
The subject of assay [5] is HeLa. In words: Binding affinity to Signal peptide peptidase in human HeLa cell membrane by photolabelling assay. Type of assay: cell membranes. The procedure, abridged: as §2
In assay [6] the target is Gamma-secretase. In words: Inhibition of gamma-secretase (unknown origin) using Notch1 substrate assessed as Notch1-NICD production. Format: protein-complex assay, Homo sapiens.
Assay [7] concerns the target Gamma-secretase. In words: Inhibition of gamma-secretase (unknown origin) expressed in CHO cells transfected with APP assessed as amyloid-beta42 production by cell based assay. Details: species or system Homo sapiens.
Assay [8] has as its target Gamma-secretase subunit PEN-2 (Homo sapiens) (UniProt Q9NZ42). Nature of the assay: Binding affinity to Pen-2 in human HeLa cell membrane by photolabelling assay. Type of assay: cell membranes. The procedure, abridged: as §2
Assay [9] addresses Presenilin-1 (Homo sapiens) (UniProt P49768). Nature of the assay: Inhibition of PS1 PSase activity in human HeLa cells assessed as complete depletion of PS1-NTF protein at 1 to 10 uM after 4 days by Western blot analysis relative to control. Format: cell-based. The procedure, abridged: as §1
Assay [10] concerns HeLa. In words: Binding affinity to Aph-1 in human HeLa cell membrane by photolabelling assay. Type of assay: cell membranes. In short, it runs like this: as §2
In assay [11] the target is Presenilin-1 (Homo sapiens) (UniProt P49768). In words: Binding affinity to PS1-NTF in human HeLa cell membrane by photolabelling assay. Type of assay: cell membranes. The procedure, abridged: as §2

The source made the active and inactive calls. The rule behind the calls is not given here.

Chain of Gamma-secretase subunit PEN-2 (Homo sapiens) (Q9NZ42 whole entry): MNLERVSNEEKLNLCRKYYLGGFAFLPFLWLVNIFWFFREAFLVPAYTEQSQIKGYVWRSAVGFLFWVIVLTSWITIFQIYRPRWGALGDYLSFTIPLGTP
Chain of Nicastrin (Homo sapiens) (Q92542 whole entry): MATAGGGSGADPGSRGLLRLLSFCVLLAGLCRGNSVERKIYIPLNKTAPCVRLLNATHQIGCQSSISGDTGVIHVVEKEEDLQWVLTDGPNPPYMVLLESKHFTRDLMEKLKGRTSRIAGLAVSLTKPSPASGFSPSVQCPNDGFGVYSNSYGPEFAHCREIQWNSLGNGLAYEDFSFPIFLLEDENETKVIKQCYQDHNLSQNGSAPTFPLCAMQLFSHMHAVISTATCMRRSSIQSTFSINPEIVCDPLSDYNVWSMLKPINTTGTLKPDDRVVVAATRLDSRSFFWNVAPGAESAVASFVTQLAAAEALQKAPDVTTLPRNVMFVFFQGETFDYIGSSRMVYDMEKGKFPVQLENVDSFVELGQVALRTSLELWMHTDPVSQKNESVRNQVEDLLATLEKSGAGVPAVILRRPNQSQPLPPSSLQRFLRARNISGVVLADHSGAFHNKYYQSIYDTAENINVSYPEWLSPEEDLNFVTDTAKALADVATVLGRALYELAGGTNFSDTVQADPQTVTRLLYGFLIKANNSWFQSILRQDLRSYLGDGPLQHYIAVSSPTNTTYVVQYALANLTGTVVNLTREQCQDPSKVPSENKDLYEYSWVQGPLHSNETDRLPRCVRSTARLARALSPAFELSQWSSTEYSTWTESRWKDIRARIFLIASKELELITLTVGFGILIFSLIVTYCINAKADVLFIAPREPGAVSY

Consider `CC(C)C[C@H](NC(=O)[C@H](Cc1ccccc1)C[C@@H](O)[C@H](Cc1ccccc1)NC(=O)OC(C)(C)C)C(=O)N[C@@H](Cc1ccccc1)C(N)=O`, for which the inhibition result in [1] is “inactive”.

For orientation: IC50 means the point on the concentration scale where inhibition reaches its midpoint. As for `C[C@H](NC(=O)[C@H](Cc1ccccc1)C[C@@H](O)[C@H](Cc1ccccc1)NC(=O)OC(C)(C)C)C(=O)N[C@@H]1N=C(C2CCCCC2)c2ccccc2NC1=O`, the IC50 came to 0.7 nM in assay [2], 0.56 nM in assay [6] and 28 nM in assay [7]. For the same compound, the outcome in assay [3], in [4], in assay [8] and in assay [10] was inactive. For the same compound, the inhibition result in [1] and in assay [9] was “Active” throughout. Besides, the result in assay [5] and in assay [11] was Active.

With `C#CCOc1ccc(C(=O)c2ccc(C(=O)N[C@@H](Cc3ccccc3)[C@H](O)C[C@@H](Cc3ccccc3)C(=O)N[C@@H](C)C(=O)N[C@@H]3N=C(C4CCCCC4)c4ccccc4NC3=O)cc2)cc1`, the IC50 in [2] was determined as 0.91 nM; in assay [6], 1 nM; in [7], 20 nM. For the same compound, the result in assay [3], in assay [4], in assay [8] and in assay [10] was inactive. The inhibition result in assay [1] is “Active”. Besides, the result in assay [5] and in assay [11] was Active.

The values are drawn from ChEMBL document CHEMBL3132746, “Development of CBAP-BPyne, a probe for γ-secretase and presenilinase” (Medchemcomm, 2014).
